Laboratory results taken from ChEMBL document CHEMBL1142133 (2007).
Converted amounts (≈) assume the structure as drawn.

Experiments:
[1] = test system: Cryptococcus neoformans; test: Antifungal activity against flucytosine-resistant Cryptococcus neoformans 280 at 0.125 ug/ml after 72 hrs by time-kill method; format: functional
Summary of the method: (§1)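 Time-kill assay run as in the authors' earlier method. […] Read-out was log10 CFU/ml after 72 h incubation, compared with a drug-free control.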

[2] = test system: Cryptococcus neoformans; test: Antifungal activity against flucytosine-resistant Cryptococcus neoformans 550 at 0.19 ug/ml after 72 hrs by time-kill method; format: functional
[3] = test system: Cryptococcus neoformans; test: Antifungal activity against flucytosine-resistant Cryptococcus neoformans 280 by Etest method in presence of flucytosine; format: functional
[4] = test system: Cryptococcus neoformans; test: Antifungal activity against flucytosine-resistant Cryptococcus neoformans 98.0673 by Etest method in presence of flucytosine; format: functional
[5] = test system: Cryptococcus neoformans; test: Antifungal activity against flucytosine-resistant Cryptococcus neoformans 98.1121 at 0.125 ug/ml after 72 hrs by time-kill method; format: functional
Summary of the method: (§2)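 Time-kill assay on flucytosine-resistant isolates. […] Viable counts were taken as log10 CFU per ml after 72 h of incubation.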

[6] = test system: Cryptococcus neoformans; test: Antifungal activity against flucytosine-resistant Cryptococcus neoformans 98.0673 by checkerboard method; format: functional
[7] = test system: Cryptococcus neoformans; test: Antifungal activity against flucytosine-resistant Cryptococcus neoformans 99.1026 by Etest method in presence of flucytosine; format: functional
[8] = test system: Cryptococcus neoformans; test: Antifungal activity against flucytosine-resistant Cryptococcus neoformans 533 by Etest method in presence of flucytosine; format: functional
[9] = test system: Cryptococcus neoformans; test: Antifungal activity against flucytosine-resistant Cryptococcus neoformans 276 at 0.125 ug/ml after 72 hrs by time-kill method; format: functional; summary of the method: as §1
[10] = test system: Cryptococcus neoformans; test: Antifungal activity against flucytosine-resistant Cryptococcus neoformans 280 by checkerboard method; format: functional
[11] = test system: Cryptococcus neoformans; test: Antifungal activity against flucytosine-resistant Cryptococcus neoformans 18476 by Etest method in presence of flucytosine; format: functional
[12] = test system: Cryptococcus neoformans; test: Antifungal activity against flucytosine-resistant Cryptococcus neoformans 99.1026 at 0.125 ug/ml after 72 hrs by time-kill method; format: functional; summary of the method: as §2
[13] = test system: Cryptococcus neoformans; test: Antifungal activity against flucytosine-resistant Cryptococcus neoformans 550 by checkerboard method in presence of flucytosine; format: functional
[14] = test system: Cryptococcus neoformans; test: Antifungal activity against flucytosine-resistant Cryptococcus neoformans 18476 by checkerboard method in presence of flucytosine; format: functional
[15] = test system: Cryptococcus neoformans; test: Antifungal activity against flucytosine-resistant Cryptococcus neoformans 99.1026 by checkerboard method in presence of flucytosine; format: functional
[16] = test system: Cryptococcus neoformans; test: Antifungal activity against flucytosine-resistant Cryptococcus neoformans 98.0673 at 0.125 ug/ml after 72 hrs by time-kill method; format: functional; summary of the method: as §1
[17] = test system: Cryptococcus neoformans; test: Antifungal activity against flucytosine-resistant Cryptococcus neoformans 550 by Etest method in presence of flucytosine; format: functional
[18] = test system: Cryptococcus neoformans; test: Antifungal activity against flucytosine-resistant Cryptococcus neoformans 533 by checkerboard method in presence of flucytosine; format: functional
[19] = test system: Cryptococcus neoformans; test: Antifungal activity against flucytosine-resistant Cryptococcus neoformans 276 by checkerboard method in presence of flucytosine; format: functional
[20] = test system: Cryptococcus neoformans; test: microbe, parasite or virus in culture
[21] = test system: Cryptococcus neoformans; test: Antifungal activity against flucytosine-resistant Cryptococcus neoformans 533 at 0.125 ug/ml after 72 hrs by time-kill method; format: functional; summary of the method: as §1
[22] = test system: Cryptococcus neoformans; test: Antifungal activity against flucytosine-resistant Cryptococcus neoformans 98.0176 at 0.125 ug/ml after 72 hrs by time-kill method; format: functional; summary of the method: as §1
[23] = test system: Cryptococcus neoformans; test: Antifungal activity against flucytosine-resistant Cryptococcus neoformans 285 by checkerboard method; format: functional
[24] = test system: Cryptococcus neoformans; test: Antifungal activity against flucytosine-resistant Cryptococcus neoformans 18476 by checkerboard method; format: functional
[25] = test system: Cryptococcus neoformans; test: Antifungal activity against flucytosine-resistant Cryptococcus neoformans 18476 at 0.125 ug/ml after 72 hrs by time-kill method; format: functional; summary of the method: as §1
[26] = test system: Cryptococcus neoformans; test: Antifungal activity against flucytosine-resistant Cryptococcus neoformans 98.0176 by Etest method in presence of flucytosine; format: functional
[27] = test system: Cryptococcus neoformans; test: Antifungal activity against flucytosine-resistant Cryptococcus neoformans 285 by Etest method in presence of flucytosine; format: functional
[28] = test system: Cryptococcus neoformans; test: Antifungal activity against flucytosine-resistant Cryptococcus neoformans 276 by Etest method in presence of flucytosine; format: functional
[29] = test system: Cryptococcus neoformans; test: Antifungal activity against flucytosine-resistant Cryptococcus neoformans 98.0176 by checkerboard method in presence of flucytosine; format: functional
[30] = test system: Cryptococcus neoformans; test: Antifungal activity against flucytosine-resistant Cryptococcus neoformans 98.1121 by Etest method in presence of flucytosine; format: functional

Q: How did the log10CFU/ml [1] turn out when `C[C@@H]1[C@H](O)[C@@H](C)/C=C/C=C/C=C/C=C/C=C/C=C/C=C/[C@H](O[C@@H]2O[C@H](C)[C@@H](O)[C@H](N)[C@@H]2O)C[C@@H]2O[C@](O)(C[C@@H](O)C[C@@H](O)[C@H](O)CC[C@@H](O)C[C@@H](O)CC(=O)O[C@H]1C)C[C@H](O)[C@H]2C(=O)O` [AMPHOTERICIN B] was run?
A: 5.6

Q: And the log10CFU/ml [2]?
A: 7.2

Q: And the MIC [3]?
A: 0.094 µg/mL

Q: What about the MIC [4] of the same compound?
A: 0.094 µg/mL

Q: And the log10CFU/ml [5]?
A: 1.5

Q: And the MIC [6]?
A: 1 µg/mL

Q: What about the MIC [7] of the same compound?
A: 0.094 µg/mL

Q: And the MIC [8]?
A: 0.094 µg/mL

Q: And the log10CFU/ml [9]?
A: 7.3

Q: What about the MIC [10] of the same compound?
A: 1 µg/mL

Q: And the MIC [11]?
A: 0.094 µg/mL

Q: What about the log10CFU/ml [12] of the same compound?
A: 5.2

Q: What about the MIC [13] of the same compound?
A: 0.06 µg/mL

Q: What about the MIC [14] of the same compound?
A: 0.12 µg/mL

Q: What about the MIC [15] of the same compound?
A: 0.06 µg/mL

Q: And the log10CFU/ml [16]?
A: 7.2

Q: And the MIC [17]?
A: 0.094 µg/mL

Q: What about the MIC [18] of the same compound?
A: 0.12 µg/mL

Q: And the MIC [19]?
A: 0.06 µg/mL

Q: And the MIC [20]?
A: 0.25 µg/mL (≈ 0.271 µM)

Q: What about the log10CFU/ml [21] of the same compound?
A: 7.4

Q: What about the log10CFU/ml [22] of the same compound?
A: 6.5

Q: And the MIC [23]?
A: 1 µg/mL

Q: What about the MIC [24] of the same compound?
A: 0.25 µg/mL

Q: What about the log10CFU/ml [25] of the same compound?
A: 6.7

Q: What about the MIC [26] of the same compound?
A: 0.094 µg/mL

Q: What about the MIC [27] of the same compound?
A: 0.095 µg/mL

Q: What about the MIC [28] of the same compound?
A: 0.094 µg/mL

Q: And the MIC [29]?
A: 0.12 µg/mL

Q: What about the MIC [30] of the same compound?
A: 0.094 µg/mL
